Measurements published in ChEMBL document CHEMBL1123566, “Synthesis and cardiac electrophysiological activity of 2- and 3-[(substituted phenyl)alkyl]quinuclidines. Structure-activity relationships” (1987).
Where “and” joins values, the source holds several entries; their conditions need not be identical. Equal entries are not always repeated.

Experiments:
Canis familiaris [1] = assay: Mean arterial blood pressure was determined by intraduodenal administration of 10 mg/kg (low dose)of compound in anesthetized dogs. Value was reported for experiment 2; format: functional, Canis lupus familiaris
Canis familiaris [2] = species: Canis familiaris; assay: In vitro electrophysiological evaluation in canine cardiac Purkinje fibres reported as % change for action potential duration at 10 uM at 0.1-30 uM concentration range; format: functional, Canis lupus familiaris, Purkinje fiber
How it was run: (§1)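 Canine cardiac Purkinje fibres, intracellular microelectrode recording, paced at a basic cycle length of 1 s. APD95 and Vmax read simultaneously. Compound: 10 mM stock in deionized water, diluted into Tyrode's solution, tested over the stated concentration range. Each fibre used once as its own control. Result is % change from control, given at 10 µM or as the maximum with its concentration. M = <10% decrease or an increase in Vmax.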

Canis familiaris [3] = species: Canis familiaris; assay: In vitro electrophysiological evaluation in canine cardiac ventricular muscle reported as % change for conduction time(CT) at 10 uM at 0.1-10 uM concentration range; Minimal (<10% decrease or increase in CT).; format: functional, Canis lupus familiaris, Muscle tissue
Canis familiaris [4] = species: Canis familiaris; assay: In vitro electrophysiological evaluation in canine cardiac ventricular muscle reported as % change for the functional refractory period (FRP) at 10 uM at concentration range of 0.1-30 uM; design: species or system Canis lupus familiaris, Muscle tissue
How it was run: (§2)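 Canine right ventricle and papillary muscle strips in oxygenated Tyrode's solution, fitted with stimulating and recording electrodes. The extra-stimulus conduction-interval method was adapted for in vitro use. FRP and CT were read from a conduction-interval curve before and after various compound concentrations, and expressed as percent change from control. Compounds were taken from 10 mM deionized-water stock into Tyrode's. Each strip was used once as its own control.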

Canis familiaris [5] = assay: Mean arterial blood pressure was determined by intraduodenal administration of 10 mg/kg (low dose)of compound in anesthetized dogs. Value was reported for experiment 1; format: functional, Canis lupus familiaris
Canis familiaris [6] = species: Canis familiaris; assay: In vitro electrophysiological evaluation in canine cardiac Purkinje fibres reported as % change for action potential duration at a concentration of 10 uM; format: functional, Canis lupus familiaris, Purkinje fiber; how it was run: as §1
Canis familiaris [7] = assay: Conduction time was determined by intraduodenal administration of 30 mg/kg (high dose) of compound in anesthetized dogs. Value was reported for experiment 1; format: functional, Canis lupus familiaris
How it was run: (§3)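 Anesthetized dogs; compound given intraduodenally, generally as two doses, the second a cumulative (high) dose. LV functional refractory period and conduction time measured 15, 30 and 45 min after dosing; heart rate and blood pressure measured during nonpacing intervals. Values are % change from control, given per individual animal. Active if FRP or CT prolonged by ≥12%.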

Canis familiaris [8] = assay: Mean arterial blood pressure was determined by intraduodenal administration of 30 mg/kg (high dose) of compound in anesthetized dogs. Value was reported for experiment 2; format: functional, Canis lupus familiaris
Canis familiaris [9] = species: Canis familiaris; assay: In vitro electrophysiological evaluation in canine cardiac ventricular muscle reported as maximum % change for functional refractory period (FRP) at 0.1-10 uM concentration range; concentration at which it occurred is 1 uM.; design: species or system Canis lupus familiaris, Muscle tissue; how it was run: as §2
Canis familiaris [10] = assay: Left ventricular refractory period was determined by intraduodenal administration of 10 mg/kg (low dose) of compound in anesthetized dogs. Value was reported for experiment 2; format: functional, Canis lupus familiaris, Cardiac ventricle
How it was run: (§4)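 Anesthetized dogs received two intraduodenal doses, the second cumulative (low dose/high dose). Left ventricular FRP and CT were measured 15, 30 and 45 min after dosing. Heart rate and mean blood pressure were taken during nonpacing intervals. Values are percent change from control. The vehicle was 5% dextrose in water/tragacanth. Activity was defined as ≥12% prolongation of FRP or CT.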

Canis familiaris [11] = assay: Heart rate was determined by intraduodenal administration of 10 mg/kg (low dose) of compound in anesthetized dogs. Value was reported for experiment 2; format: functional, Canis lupus familiaris; how it was run: as §3
Canis familiaris [12] = assay: Conduction time was determined by intraduodenal administration of 30 mg/kg (high dose)of compound in anesthetized dogs. Value was reported for experiment 2; format: functional, Canis lupus familiaris; how it was run: as §3
Canis familiaris [13] = species: Canis familiaris; assay: In vitro electrophysiological evaluation in canine cardiac ventricular muscle reported as maximum % change for conduction time(CT) at 0.1-30 uM concentration range; Minimal (<10% decrease or increase in CT).; format: functional, Canis lupus familiaris, Muscle tissue; how it was run: as §2
Canis familiaris [14] = assay: Mean arterial blood pressure was determined by intraduodenal administration of 30 mg/kg (high dose) of compound in anesthetized dogs. Value was reported for experiment 1; format: functional, Canis lupus familiaris
Canis familiaris [15] = assay: Left ventricular refractory period was determined by intraduodenal administration of 30 mg/kg (high dose) of compound in anesthetized dogs. Value was reported for experiment 2; format: functional, Canis lupus familiaris, Cardiac ventricle; how it was run: as §4
Canis familiaris [16] = species: Canis familiaris; assay: In vitro electrophysiological activity in canine cardiac occurred is 1 uM; format: functional, Canis lupus familiaris, Heart
Canis familiaris [17] = species: Canis familiaris; assay: In vitro electrophysiological evaluation in canine cardiac Purkinje fibres reported as percent change Vmax at 10 uM at concentration range of 0.1-30 uM; format: functional; details: Canis lupus familiaris, Purkinje fiber; how it was run: as §1
Canis familiaris [18] = assay: Conduction time was determined by intraduodenal administration of 10 mg/kg (low dose)of compound in anesthetized dogs. Value was reported for experiment 2; format: functional, Canis lupus familiaris; how it was run: as §3
Canis familiaris [19] = species: Canis familiaris; assay: In vitro electrophysiological evaluation in canine cardiac ventricular muscle reported as maximum % change for functional refractory period (FRP) at 0.1-30 uM concentration range; concentration at which it occurred is 1 uM.; design: species or system Canis lupus familiaris, Muscle tissue; how it was run: as §2
Canis familiaris [20] = assay: Left ventricular refractory period was determined by intraduodenal administration of 30 mg/kg (high dose) of compound in anesthetized dogs. Value was reported for experiment 1; format: functional, Canis lupus familiaris, Cardiac ventricle; how it was run: as §4
Canis familiaris [21] = assay: Heart rate was determined by intraduodenal administration of 30 mg/kg (high dose) of compound in anesthetized dogs. Value was reported for experiment 1; format: functional, Canis lupus familiaris; how it was run: as §3
Canis familiaris [22] = species: Canis familiaris; assay: In vitro electrophysiological evaluation in canine cardiac ventricular muscle reported as % change for conduction time(CT) at 10 uM at 0.1-30 uM concentration range; Minimal (<10% decrease or increase in CT).; format: functional, Canis lupus familiaris, Muscle tissue
Canis familiaris [23] = assay: Heart rate was determined by intraduodenal administration of 10 mg/kg (low dose) of compound in anesthetized dogs. Value was reported for experiment 1; format: functional, Canis lupus familiaris; how it was run: as §3
Canis familiaris [24] = species: Canis familiaris; assay: In vitro electrophysiological evaluation in canine cardiac occurred is 30 uM; format: functional; details: Canis lupus familiaris; Heart
Canis familiaris [25] = species: Canis familiaris; assay: In vitro electrophysiological evaluation in canine cardiac ventricular muscle reported as % change for the functional refractory period (FRP) at 10 uM at concentration range of 0.1-10 uM; design: species or system Canis lupus familiaris, Muscle tissue; how it was run: as §2
Canis familiaris [26] = species: Canis familiaris; assay: In vitro electrophysiological evaluation in canine cardiac Purkinje fibres reported as percent change Vmax at 10 uM at concentration range of 0.1-30 uM; Minimal (<10% decrease or increase in V max).; format: functional, organism-based; details: Canis lupus familiaris, Purkinje fiber; how it was run: as §1
Canis familiaris [27] = assay: Left ventricular refractory period was determined by intraduodenal administration of 10 mg/kg (low dose) of compound in anesthetized dogs. Value was reported for experiment 1; format: functional, Canis lupus familiaris, Cardiac ventricle; how it was run: as §4
Canis familiaris [28] = assay: Conduction time was determined by intraduodenal administration of 10 mg/kg (low dose) of compound in anesthetized dogs. Value was reported for experiment 1; format: functional, Canis lupus familiaris; how it was run: as §3
Canis familiaris [29] = species: Canis familiaris; assay: In vitro electrophysiological evaluation in canine cardiac ventricular muscle reported as maximum % change for functional refractory period (FRP) at 0.1-30 uM concentration range; concentration at which it occurred is 30 uM.; design: species or system Canis lupus familiaris, Muscle tissue; how it was run: as §2
Canis familiaris [30] = species: Canis familiaris; assay: In vitro electrophysiological evaluation in canine cardiac ventricular muscle reported as maximum % change for conduction time(CT) at 0.1-10 uM concentration range; Minimal (<10% decrease or increase in CT).; format: functional, Canis lupus familiaris, Muscle tissue; how it was run: as §2
Canis familiaris [31] = assay: Heart rate was determined by intraduodenal administration of 30 mg/kg (high dose) of compound in anesthetized dogs. Value was reported for experiment 2; format: functional, Canis lupus familiaris; how it was run: as §3

**Q.** For `Cl.O=C(CCC1C(=O)C2CCN1CC2)c1ccc(Cl)cc1` (stereo unspecified), which Mean blood pressure (Canis familiaris [1]) is on record?
**A.** 18%

**Q.** What about the APD95 (Canis familiaris [2]) of the same molecule?
**A.** 5%

**Q.** What about the CT (Canis familiaris [3]) of the same molecule?
**A.** <10%

**Q.** What about the FRP (Canis familiaris [4]) of the same molecule?
**A.** 10%

**Q.** And the Mean blood pressure (Canis familiaris [5])?
**A.** -5%

**Q.** And the APD95 (Canis familiaris [6])?
**A.** 13%

**Q.** What about the CT (Canis familiaris [7]) of the same molecule?
**A.** 14%

**Q.** What about the Mean blood pressure (Canis familiaris [8]) of the same molecule?
**A.** 23%

**Q.** What about the FRP (Canis familiaris [9]) of the same molecule?
**A.** 22%

**Q.** What about the “LV FRP” value (Canis familiaris [10]) of the same molecule?
**A.** 12%

**Q.** And the HR (Canis familiaris [11])?
**A.** -15%

**Q.** And the CT (Canis familiaris [12])?
**A.** 13%

**Q.** And the CT (Canis familiaris [13])?
**A.** <10%

**Q.** And the Mean blood pressure (Canis familiaris [14])?
**A.** 0%

**Q.** And the “LV FRP” value (Canis familiaris [15])?
**A.** 6%

**Q.** And the APD95 (Canis familiaris [16])?
**A.** 14% and 12%

**Q.** And the Vmax (Canis familiaris [17])?
**A.** -10%

**Q.** What about the CT (Canis familiaris [18]) of the same molecule?
**A.** 4%

**Q.** What about the FRP (Canis familiaris [19]) of the same molecule?
**A.** 15%

**Q.** What about the “LV FRP” value (Canis familiaris [20]) of the same molecule?
**A.** 15%

**Q.** And the HR (Canis familiaris [21])?
**A.** -18%

**Q.** What about the CT (Canis familiaris [22]) of the same molecule?
**A.** <10%

**Q.** What about the HR (Canis familiaris [23]) of the same molecule?
**A.** -13%

**Q.** What about the Vmax (Canis familiaris [24]) of the same molecule?
**A.** -26% and -18%

**Q.** What about the FRP (Canis familiaris [25]) of the same molecule?
**A.** 17%

**Q.** And the Vmax (Canis familiaris [26])?
**A.** < 10%

**Q.** What about the “LV FRP” value (Canis familiaris [27]) of the same molecule?
**A.** 15%

**Q.** And the CT (Canis familiaris [28])?
**A.** 5%

**Q.** And the FRP (Canis familiaris [29])?
**A.** -9%

**Q.** What about the CT (Canis familiaris [30]) of the same molecule?
**A.** <10%

**Q.** And the HR (Canis familiaris [31])?
**A.** -21%
